Results: ChEMBL document CHEMBL4680287, “Ibrexafungerp: An orally active β-1,3-glucan synthesis inhibitor” (Bioorg Med Chem Lett, 2021)

Columns and labels:
Aspergillus fumigatus [1] = experiment: Antifungal activity against Aspergillus fumigatus MF5668 infected in DBA/2N mouse assessed as mouse survival at 3.125 mg/kg, ip bid administered for 7 days starting from 15 to 30 mins post infection and measured up to 21 days relative to control; type: functional; settings: 168 h, time 7 day
Procedure, shortened: (§1)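 DBA/2N mice were infected IV with A. fumigatus MF5668 (6.7 x 10^5 CFU/mouse) and treated IP bid for 7 days. Percent survival per dose group was scored at the end of the 21-day survival model and compared with the sham-treated control group.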

Aspergillus fumigatus [2] = experiment: Antifungal activity against Aspergillus fumigatus MF5668 infected in ip dosed DBA/2N mouse assessed as 50% mouse survival administered bid administered for 7 days starting from 15 to 30 mins post infection and measured up to 21 days; settings: 168 h
[3] = Clearance in dog; type: ADME, Canis lupus familiaris; settings: in vivo
Aspergillus fumigatus [4] = experiment: Antifungal activity against Aspergillus fumigatus MF5668 infected in DBA/2N mouse assessed as mouse survival at 12.5 mg/kg, ip bid administered for 7 days starting from 15 to 30 mins post infection and measured up to 21 days relative to control; type: functional; settings: 168 h, time 7 day; procedure, shortened: as §1
[5] = Dose normalized AUC in po rhesus monkey; type: ADME, organism-based, Macaca mulatta; settings: in vivo
Aspergillus fumigatus [6] = experiment: Antifungal activity against Aspergillus fumigatus MF5668 infected in ip dosed DBA/2N mouse assessed as 90% mouse survival administered bid administered for 7 days starting from 15 to 30 mins post infection and measured up to 21 days; type: functional; settings: 168 h, time 7 day
Candida albicans [7] = experiment: Antifungal activity against Candida albicans MY1055 infected in DBA/2 mouse model of disseminated candidiasis assessed as reduction in fungal burden in kidney by measuring log change in colony forming units at 25 mg/kg, po bid for 7 days by TOKA; type: functional; settings: time 7 day
Procedure, shortened: (§2)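 Murine disseminated candidiasis model (TOKA) in mice challenged with C. albicans MY1055 at 2.44 x 10^4 CFU/mouse. Dosed PO, or IP where stated. Kidneys collected aseptically 7 days after challenge and CFUs/g counted. Change in log CFU/g is relative to sham-treated controls; significance by two-tailed t test. Clearance is the percentage of kidneys below the detection limit.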

[8] = Dose normalized AUC in po dosed dog; type: ADME, organism-based, Canis lupus familiaris; settings: in vivo
Aspergillus fumigatus [9] = experiment: Antifungal activity against Aspergillus fumigatus MF5668 infected in DBA/2N mouse assessed as mean survival time at 6.25 mg/kg, ip bid administered for 7 days starting from 15 to 30 mins post infection and measured up to 21 days; type: functional; settings: time 7 day
Procedure, shortened: (§3)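 DBA/2N mice were challenged IV with A. fumigatus MF5668 at 6.7 x 10^5 CFU/mouse, then dosed IP twice daily for 7 days. Survival was followed over a 21-day model, and mean survival time in days was recorded per dose group. A sham-treated control group was run alongside.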

[10] = Dose normalized AUC in po dosed mouse; type: ADME, organism-based; settings: in vivo
Candida albicans [11] = experiment: Antifungal activity against Candida albicans MY1055 infected in DBA/2 mouse model of disseminated candidiasis assessed as reduction in fungal burden in kidney by measuring log change in colony forming units at 12.5 mg/kg, ip bid for 7 days by TOKA; type: functional; settings: time 7 day; procedure, shortened: as §2
[12] = Half life in dog; type: ADME, Canis lupus familiaris; settings: in vivo
[13] = Clearance in rhesus monkey; type: ADME, Macaca mulatta; settings: in vivo
[14] = Inhibition of beta-1,3-glucan synthase in Candida albicans MY1055 microsomal membrane assessed as inhibition of TCA-insoluble material formation using UDP-[3H]-glucose as substrate incubated for 2 hrs in presence of GTP by radioactivity-based assay; type: microsomes, Microsome
Procedure, shortened: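 GS IC50 measured using Candida albicans MY1055 microsomal membrane fragments as the enzyme source.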

[15] = Clearance in mouse; type: ADME, organism-based; settings: in vivo
[16] = Half life in rat; type: ADME; settings: in vivo
Aspergillus fumigatus [17] = experiment: Antifungal activity against Aspergillus fumigatus MF5668 assessed inhibition of fungal growth by measuring morphological changes measured after 24 hrs by microscopy; type: functional; settings: read-out: MEC
Procedure, shortened: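 Microdilution per CLSI protocols in RPMI medium. Read-out is the minimum effective concentration (MEC). Run without serum and with 50% human serum.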

[18] = Oral bioavailability in mouse; type: ADME, organism-based; settings: in vivo
Procedure, shortened: (§4)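 Oral bioavailability calculated as oral AUC normalized to the IV dose, divided by the IV AUC.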

[19] = Oral bioavailability in rhesus monkey; type: ADME, organism-based, Macaca mulatta; settings: in vivo; procedure, shortened: as §4
[20] = Dose normalized AUC in po dosed rat; type: ADME, organism-based; settings: in vivo
Aspergillus fumigatus [21] = experiment: Antifungal activity against Aspergillus fumigatus MF5668 infected in DBA/2N mouse assessed as mean survival time at 3.125 mg/kg, ip bid administered for 7 days starting from 15 to 30 mins post infection and measured up to 21 days; type: functional; settings: time 7 day; procedure, shortened: as §3
Candida albicans [22] = experiment: Antifungal activity against Candida albicans MY1055 infected in DBA/2 mouse model of disseminated candidiasis assessed as reduction in fungal burden in kidney by measuring log change in colony forming units at 6.25 mg/kg, po bid for 7 days by TOKA; type: functional; settings: time 7 day; procedure, shortened: as §2
[23] = Oral bioavailability in rat; type: ADME, organism-based; settings: in vivo; procedure, shortened: as §4
[24] = Half life in mouse; type: ADME, organism-based; settings: in vivo
Candida albicans [25] = experiment: Antifungal activity against Candida albicans MY1055 infected in ip dosed DBA/2 mouse model of disseminated candidiasis assessed as reduction in fungal burden in kidney administered bid for 7 days by TOKA; type: functional; settings: 168 h, time 7 day; procedure, shortened: as §2
Candida albicans [26] = experiment: Antifungal activity against Candida albicans MY1055 assessed as fungal growth inhibition measured after 24 hrs in presence of 50% mouse serum by liquid microdilution method; type: functional
Procedure, shortened: (§5)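 Broth microdilution per CLSI protocols in RPMI medium. Read-out is the MIC, the lowest concentration completely inhibiting fungal growth. Run without serum and with added serum.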

Aspergillus fumigatus [27] = experiment: Antifungal activity against Aspergillus fumigatus MF5668 infected in DBA/2N mouse assessed as mouse survival at 1.56 mg/kg, ip bid administered for 7 days starting from 15 to 30 mins post infection and measured up to 21 days relative to control; type: functional; settings: 168 h, time 7 day; procedure, shortened: as §1
Candida albicans [28] = experiment: Antifungal activity against Candida albicans MY1055 infected in DBA/2 mouse model of disseminated candidiasis assessed as reduction in fungal burden in kidney by measuring log change in colony forming units at 12.5 mg/kg, po bid for 7 days by TOKA; type: functional; settings: time 7 day; procedure, shortened: as §2
[29] = Oral bioavailability in dog; type: ADME, organism-based, Canis lupus familiaris; settings: in vivo; procedure, shortened: as §4
Aspergillus fumigatus [30] = experiment: Antifungal activity against Aspergillus fumigatus MF5668 infected in DBA/2N mouse assessed as mean survival time at 12.5 mg/kg, ip bid administered for 7 days starting from 15 to 30 mins post infection and measured up to 21 days; type: functional; settings: time 7 day; procedure, shortened: as §3
Aspergillus fumigatus [31] = experiment: Antifungal activity against Aspergillus fumigatus MF5668 infected in DBA/2N mouse assessed as mouse survival at 6.25 mg/kg, ip bid administered for 7 days starting from 15 to 30 mins post infection and measured up to 21 days relative to control; type: functional; settings: 168 h, time 7 day; procedure, shortened: as §1
Candida albicans [32] = experiment: Antifungal activity against Candida albicans MY1055 assessed as fungal growth inhibition measured after 24 hrs by liquid microdilution method; type: functional; procedure, shortened: as §5
[33] = Clearance in rat; type: ADME; settings: in vivo
[34] = Half life in rhesus monkey; type: ADME, Macaca mulatta; settings: in vivo
Aspergillus fumigatus [35] = experiment: Antifungal activity against Aspergillus fumigatus MF5668 infected in DBA/2N mouse assessed as mean survival time at 1.56 mg/kg, ip bid administered for 7 days starting from 15 to 30 mins post infection and measured up to 21 days; type: functional; settings: time 7 day; procedure, shortened: as §3

Compound `CC(C)[C@@H](C)[C@@]1(C)CC[C@]2(C)[C@H]3CC[C@@H]4[C@@]5(COC[C@@]4(C)[C@@H](OC[C@](C)(N)C(C)C)[C@H](n4ncnc4-c4ccncc4)C5)C3=CC[C@@]2(C)[C@@H]1C(=O)O` has a survival at 3.125 mg/kg (Aspergillus fumigatus [1]) of 30%, an ED50 (Aspergillus fumigatus [2]) of 8.2 mg/kg and a clearance [3] of 6 mL/min/kg. For the same compound, the survival at 12.5 mg/kg (Aspergillus fumigatus [4]) was 60%, the AUC/dose [5] was 0.08 µM·kg·h/mg and the ED90 (Aspergillus fumigatus [6]) was 31 mg/kg. The Activity (Candida albicans [7]) was -4.5 deltalog10CFU, the AUC/dose [8] was 0.9 µM·kg·h/mg and the MST (Aspergillus fumigatus [9]) was 12.4 days. The AUC/dose [10] was 0.42 µM·kg·h/mg, the Activity (Candida albicans [11]) was -4.01 deltalog10CFU and the half-life [12] was 9 h. For the same compound, the clearance [13] was 14 mL/min/kg, the IC50 [14] was 0.002 µg/mL and the clearance [15] was 17 mL/min/kg. It also gave a half-life [16] of 3.9 h, a minimal effective concentration (Aspergillus fumigatus [17]) of less than 0.03 µg/mL and a bioavailability [18] of 31%. The bioavailability [19] was 5%, the AUC/dose [20] was 0.56 µM·kg·h/mg and the MST (Aspergillus fumigatus [21]) was 10.7 days. For the same compound, the Activity (Candida albicans [22]) was -2.4 deltalog10CFU, the bioavailability [23] was 28% and the half-life [24] was 4.9 h. It also gave an ED99 (Candida albicans [25]) of 1.2 mg/kg, an MIC (Candida albicans [26]) of 0.5 µg/mL and a survival at 1.56 mg/kg (Aspergillus fumigatus [27]) of 0%. It also gave an Activity (Candida albicans [28]) of -2.9 deltalog10CFU, a bioavailability [29] of 21% and an MST (Aspergillus fumigatus [30]) of 14.7 days. The survival at 6.25 mg/kg (Aspergillus fumigatus [31]) was 40%, the MIC (Candida albicans [32]) was less than 0.03 µg/mL and the clearance [33] was 12 mL/min/kg. For the same compound, the half-life [34] was 6.1 h and the MST (Aspergillus fumigatus [35]) was 4.2 days.
